Bioassay records deposited in PubChem BioAssay by several laboratories.
E coli RNAP: blocks E. coli RNA polymerase transcription | P0A8V2 | fluorescence transcription assay | inhibition, %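 (tested at 10 µM)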 | actives 0.2% (n = 62,000); in the data active = inhibition above about 20%;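 note: 0% = enzyme without compound and 100% = no enzyme blank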
Cdc25B inh: human M-phase inducer phosphatase 2 inhibition; P30305; recombinant Cdc25B, OMFP fluorescence Ex485/Em525; inhibition, %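 (compounds tested at 10 µM final in the well)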; actives 0.1% (n = 65,000); in the data active = inhibition above about 50%
Target sequence (P30305 whole entry, looked up): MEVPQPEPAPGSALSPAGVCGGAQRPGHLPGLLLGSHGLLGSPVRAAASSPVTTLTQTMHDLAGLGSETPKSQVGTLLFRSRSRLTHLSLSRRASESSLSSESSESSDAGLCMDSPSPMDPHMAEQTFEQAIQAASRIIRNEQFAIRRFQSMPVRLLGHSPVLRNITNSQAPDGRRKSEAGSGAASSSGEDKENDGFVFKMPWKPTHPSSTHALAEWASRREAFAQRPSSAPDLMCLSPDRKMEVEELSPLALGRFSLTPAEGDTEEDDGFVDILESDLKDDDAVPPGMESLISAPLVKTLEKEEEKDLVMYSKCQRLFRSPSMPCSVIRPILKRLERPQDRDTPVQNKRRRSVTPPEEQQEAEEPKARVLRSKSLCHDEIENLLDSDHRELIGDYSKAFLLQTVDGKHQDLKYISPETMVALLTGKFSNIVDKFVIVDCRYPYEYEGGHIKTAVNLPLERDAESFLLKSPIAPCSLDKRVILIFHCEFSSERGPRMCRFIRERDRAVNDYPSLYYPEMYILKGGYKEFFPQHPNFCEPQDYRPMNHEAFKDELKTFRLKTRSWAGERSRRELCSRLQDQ
MKP-1 inh: human dual specificity phosphatase 1 inhibition; P28562; recombinant MKP-1, OMFP hydrolysis fluorescence; inhibition, %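 (compounds tested at a single concentration somewhere between 10 and 100 µM)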; actives 0.15% (n = 65,000);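 active = inhibition above about 50%, limit read from the data; inconclusive = inhibition over screen mean plus 3 SD, below that limit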;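 note: 0% = DMSO max control wells and 100% = wells with enzyme stopped by NaOH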
Hsp90 block: displaces geldanamycin probe from tumor Hsp90; P07900; NCI-N417 lysate Hsp90, Cy3B-geldanamycin FP displacement; inhibition, % at 30 µM; actives 0.35% (n = 64,000); AID 429;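 active = inhibition above 50%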;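 note: 0% = tracer plus lysate wells and 100% = tracer alone without lysate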
Ecoli tolC: E. coli tolC mutant growth inhibition | growth inhibition, % at 10 µM (by protocol) | E. coli BW25113 tolC mutant growth, OD615 | actives 2.2% (n = 65,000);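 active = growth inhibition at or above a cutoff equal to the mean over every tested compound plus 3 SD, cut at about 60% in these data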;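 note: growth measured after 20 h incubation at 37 °C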
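Test system: tolC-deleted E. coli BW25113 | Medium: LB with kanamycin 50 µg/mL | Compound dosing: Single concentration, 10 µM final per compound | Schedule: 37 °C, 20 h exposure | Measured by: OD at 615 nm | Evaluation: Percent growth inhibition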
BAP1 inh: inhibitors of human BAP1 deubiquitinase | actives 0.48% (n = 72,000) | recombinant BAP1, Ub-AMC hydrolysis fluorescence kinetic; stronger effect = lower value | Q92560 | calls only at 20 µM;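 active = activity remaining at or below 50% of control, provided the compound also passes the data quality filters; inactive = the rest, including low values that fail the filters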;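 note: 100% = DMSO wells rate and 0% = substrate alone blank rate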
BAP1 inh conf: confirmation of human BAP1 enzyme inhibitors. shares compounds with BAP1 inh. purified BAP1, Ub-ethyl ester hydrolysis, HPLC; stronger effect = lower value. % of control activity, % at 20 µM. actives 8% (n = 310). AID 753;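 active = percent of control activity at or below 60%; inconclusive = HPLC trace unusable from injection failure or solvent front hiding peaks; inactive = the rest, plus ubiquitin peak ratio over a set limit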
* marks the source's active call; other numbers are inactive results; i = inactive; ? = inconclusive; nt = no result shown; + = active, no number. Rows were chosen to be rich in hits. Some 2.9% of all compounds tested hit in one or more screens of this group.

SMILES	E coli RNAP	Cdc25B inh	MKP-1 inh	Hsp90 block	Ecoli tolC	BAP1 inh	BAP1 inh conf
COC(=O)c1ccc(OC)c(CSc2nnc(COc3ccc(Cl)cc3)o2)c1	12	-12	15	-1	52	i	nt
CC(=O)[C@@H]1[C@@H]2C(=O)N(Cc3ccccc3)C(=O)[C@@H]2C2c3ccccc3C=CN21 (stereo partly drawn)	4	5	28	-2	2	i	nt
CCOC(=O)C1CCN(CC(=O)Nc2c(C(=O)OC)[nH]c3ccc(Cl)cc23)CC1	5	1	0	-8	7	i	nt
CC(C)OC(=O)c1c(NC(=O)CCn2nnc3ccccc32)sc2c1CCCC2	3	3	13	-3	33	+	89
CCc1cc2cc3c(cc2nc1SCC(=O)N1CCN(C(=O)c2ccco2)CC1)OCO3	6	3	-26	-3	22	i	nt
CCOC(=O)c1[nH]c(CSc2nnnn2-c2ccccc2C)c(C(=O)OCC)c1C	7	-14	2	-8	-3	+	93
COc1ccc(CCNc2oc(COc3ccccc3)nc2C#N)cc1	10	11	20	-5	10	i	nt
Cc1[nH]c2ccccc2c1C(C[N+](=O)[O-])c1cc(Cl)c2c(c1)OCO2 (stereo not drawn)	nt	nt	nt	nt	nt	i	nt
O=C(Cn1cnc2sc(-c3ccccc3)cc2c1=O)NCc1ccco1	10	-7	19	-8	-15	+	126
CCCCOc1ccc(NC2=NC3(CCCC3)N=C(N)N2)cc1	8	0	0	-1	59	+	98
CSc1ccc(-c2c(C#N)c(N)nc3c2CCCC3)cc1	2	12	-6	-5	-2	i	nt
FC(F)(F)c1ccc(N2CCOCC2)c(NC2=NCCCCC2)c1	7	-11	2	-4	-5	i	nt
CCOC(=O)c1sc2nc(NC(=O)COc3ccccc3)sc2c1C	-3	5	5	-3	15	+	78
COc1ccccc1-c1cc(C(F)(F)F)nc(N2CCN(c3ccccc3)CC2)n1	5	-12	0	nt	-5	nt	nt
CCOc1cc(C(=S)N2CCCCC2)ccc1OC(=O)c1ccc([N+](=O)[O-])cc1	nt	nt	nt	nt	nt	i	nt
Cc1ccc(-c2cc(C(=O)OCC(=O)Nc3cc(C)on3)c3ccccc3n2)c(C)c1	-2	4	4	0	-21	+	90
Nc1nn(S(=O)(=O)c2cccc3nsnc23)cc1-c1ccc(Br)cc1	9	2	5	1	58	+	?
Cc1ccc2cc3c(NC(=O)c4ccco4)nn(CC(C)C)c3nc2c1	-4	1	-19	-3	-9	+	109
O=c1[nH]c(SCc2ccc(F)cc2)nc2c1cnn2-c1ccc(F)cc1	3	-3	-7	-1	0	+	57*
CC1=CC(=CN(C)c2ccccc2)C(=O)S1	nt	nt	nt	nt	nt	i	nt
Cc1csc(NC(=O)c2cc3c(s2)-c2ccccc2OC3)n1	1	-7	1	-3	16	+	91
Cc1ccc2[nH]c(=O)c(CN(Cc3cccs3)Cc3nnnn3Cc3ccccc3)cc2c1	5	-13	10	-1	55	+	67
Cc1cccc2cc(C(c3nnnn3C(C)(C)C)N3CCN(C(=O)c4ccco4)CC3)c(=O)[nH]c12 (stereo not drawn)	15	-20	25	0	-12	+	42*
COc1cccc(CN(Cc2ccco2)C(c2ccc(F)cc2)c2nnnn2C(C)(C)C)c1 (stereo not drawn)	7	-12	-10	-5	7	+	71
COc1ccc(OC)c(NC(=O)c2cc3n(n2)C(C(F)(F)F)CC(c2ccc4c(c2)OCO4)N3)c1 (stereo not drawn)	2	-5	24	2	31	+	102
SMILES	E coli RNAP	Cdc25B inh	MKP-1 inh	Hsp90 block	Ecoli tolC	BAP1 inh	BAP1 inh conf
OC(COc1ccc2ccccc2c1)Cn1ccnc1 (stereo not drawn)	3	3	0	-2	1	i	nt
CC1(C)Cc2c(C#N)c(SCc3ccccc3)nc(N3CCOCC3)c2CO1	8	-11	9	-1	26	+	121
CCCSc1nc2c(cnn2-c2ccc(F)cc2)c(=O)[nH]1	6	4	12	0	11	i	nt
CCc1nc2c(cnn2-c2ccc(Cl)cc2)c(=O)n1-c1ccc(OC)cc1	7	6	4	0	6	+	89
CC(COc1ccccc1)N(CCCl)Cc1ccccc1 (stereo not drawn)	9	-10	-29	-2	11	i	nt
CCOC(=O)c1ccc(NC(=O)CCc2ccc(CC)o2)cc1	6	12	4	0	56	+	96
CCOC(=O)N1CCc2c(sc(NC(C)=O)c2C(N)=O)C1	3	0	10	0	-8	i	nt
O=C(CSc1nnc(COc2ccc3c(c2)CCCC3)o1)Nc1ccc(F)cc1	2	1	6	0	-1	+	93
CCOc1cccc2sc(NC(=O)c3ccc(Br)s3)nc12	10	-12	4	2	6	+	81
CCC(C)n1c(=O)[nH]c2c(c1=O)CCC2 (stereo not drawn)	nt	nt	nt	nt	nt	i	nt
O=C(c1ccco1)[C@@H]1[C@@H]2C(=O)N(c3ccccc3)C(=O)[C@@H]2C2c3ccccc3C=CN21 (stereo partly drawn)	-4	7	30	-7	18	+	?
CCCCCc1nc2ccc([N+](=O)[O-])cc2[nH]1	nt	nt	nt	nt	nt	i	nt
c1ccc(-c2cc(-c3nn4c(-c5ccco5)nnc4s3)c3ccccc3n2)cc1	2	49	40	-1	-6	+	109
COc1ccc(OC)c2c1sc(=NC(=O)c1ccco1)n2C	6	-3	14	-2	4	+	91
CC(C)(C)c1nnc(NC(=O)c2cccc([N+](=O)[O-])c2)s1	nt	nt	nt	nt	nt	i	nt
OC(CN1CCN(C2c3ccccc3-c3ccccc32)CC1)Cn1c2ccccc2c2ccccc21 (stereo not drawn)	nt	nt	nt	nt	nt	i	nt
Nc1c(C(=O)c2ccc(Br)s2)oc2ccccc12	7	-4	13	0	4	+	81
CC(C)OC(=O)c1cccnc1SCc1cc(=O)n2ccccc2n1	-5	-3	-6	2	17	+	90
CCCSC1=N/C(=C\C=C\c2ccco2)C(=O)S1	7	3	-8	-11	16	+	86
COc1ccc(S(=O)(=O)N(Cc2ccc(OC)c(OC)c2)Cc2ccco2)cc1	-1	-23	6	-2	42	i	nt
CN(CC(=O)N1CCN(c2ccc(F)cc2)CC1)S(=O)(=O)c1ccc(F)cc1	4	-11	2	-2	8	+	137
O=C(Nc1ccccc1)C1=C(O)CC(c2ccoc2)CC1=Nc1ccccc1 (stereo not drawn)	9	5	-1	-6	35	+	?
COc1cccc(N2C(=O)C(O)=C(C(C)=O)C2c2ccc(OC)c(OC)c2)c1 (stereo not drawn)	11	-22	-4	-1	7	i	nt
